From PubChem BioAssay
HCV core dimer: blocks dimerization of HCV core protein. 300,000 compounds, 0.33% hits. inhibition, % at 5 µM. TR-FRET GST/Flag-core106 dimerization, 1536-well;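 active means inhibition above the mean of all tested compounds plus 3 SD, set per screening campaign, cut at about 45% in these data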
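System: GST/Flag-tagged HCV core106 proteins. Incubation: compound-protein-antibody incubation 4 h at 22.5 °C. Technique: HTRF with 340 nm excitation, 617/671 nm emission. Medium: KF-containing HEPES buffer, pH 7.45, DTT, CHAPS, BSA. Read-out: inhibition (%) from 671 over 617 nm ratio. Also added: Eu(K)-anti-GST 90 ng/mL plus XL665-anti-Flag 1 µg/mL.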
UBC9 SUMO inh: blocks human SUMOylation mediated by UBC9. HTRF SUMOylation assay, SAE1/SAE2 + UBC9, in vitro. inhibition, % at 35 µM. 290,000 compounds, 0.36% hits; in the data active means inhibition above about 50%, passing the limit was not always enough; inconclusive means no clear call, values can overlap the other calls
Target sequence (P63279 whole entry, looked up): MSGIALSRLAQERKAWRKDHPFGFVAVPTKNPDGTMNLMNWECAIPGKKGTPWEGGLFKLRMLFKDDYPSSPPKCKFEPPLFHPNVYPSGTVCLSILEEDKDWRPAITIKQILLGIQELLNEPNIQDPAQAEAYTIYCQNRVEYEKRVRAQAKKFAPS
EBNA-1 inhibitor: blocks EBNA-1 binding to DNA | EBNA-1 DNA binding, fluorescence polarization | inhibition, % at 14.8 µM | 300,000 compounds, 0.34% hits | AID 1950; in the data active means inhibition above about 28%
NS3 helicase inh: HCV NS3 helicase inhibition | NS3 helicase DNA unwinding, Cy5 molecular beacon fluorescence | inhibition, % at 10.9 µM | 290,000 compounds, 0.56% hits;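 active means inhibition above the mean of all tested compounds plus 3 SD, set per campaign, cut at about 35% in these data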;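 further: 0% = DMSO wells and 100% = thioflavine S control wells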
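System: Hepatitis C virus NS3 helicase domain fragment enzyme | Reagent: Annealed dual-labelled DNA beacon duplex, ATP-started | Compound dosing: 10.9 µM single point, 0.8% DMSO | Incubation: 1 h reaction at 25 °C, ATP-initiated | Technique: Cy5 fluorescence | Evaluation: Percent inhibition from t60/t0 fluorescence ratio | Benchmarks: Low DMSO, high thioflavine S at 110 µM | Replication: Singlicate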
ZTA DNA inh: counter-screen for EBNA-1 inhibitors: inhibitors of Epstein-Barr virus ZTA; 320,000 compounds, 0.15% hits; AID 2234; ZTA-DNA binding, fluorescence polarization; P03206; inhibition, % at 11 µM; in the data active means inhibition above about 33%
Target sequence (P03206 whole entry, looked up): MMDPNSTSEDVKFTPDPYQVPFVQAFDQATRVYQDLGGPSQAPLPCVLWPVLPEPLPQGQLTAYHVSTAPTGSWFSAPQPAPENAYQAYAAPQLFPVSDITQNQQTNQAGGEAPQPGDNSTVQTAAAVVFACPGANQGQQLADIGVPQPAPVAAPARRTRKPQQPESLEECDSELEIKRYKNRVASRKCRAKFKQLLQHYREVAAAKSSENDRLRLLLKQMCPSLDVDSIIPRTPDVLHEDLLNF
NS3 helicase cf: HCV NS3 helicase inhibition, confirmation assay | inhibition, % at 10.9 µM | 1,600 compounds, 31% hits | shares compounds with NS3 helicase inh | AID 1943 | NS3 helicase DNA unwinding, Cy5 molecular beacon fluorescence;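 active means inhibition above the mean of all tested compounds plus 3 SD, cutoff set per campaign, cut at about 36% in these data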
DNA FID counter: intercalator displacement, NS3 helicase counter-screen. shares compounds with NS3 helicase inh. DNA fluorescent intercalator displacement, fluorescence. inhibition, % at 7.9 µM. 1,600 compounds, 4% hits; in the data active means inhibition above about 37%;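 further: 0% = vehicle and 100% = reference compound; higher means more displacement of ethidium bromide from the DNA hairpin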
DNA FID DR: displaces fluorescent intercalator from DNA, HCV helicase counter-screen; fluorescent intercalator displacement from DNA, fluorescence; 120 tested, under 10 active; shares compounds with NS3 helicase inh; IC50, µM; call rule not given here
EBNA-1 inh conf: EBNA-1 (EBV) inhibition, confirmation. shares compounds with EBNA-1 inhibitor. inhibition, % at 14.8 µM. Recombinant EBNA-1 DBD, Cy5-DNA fluorescence polarization. 830 compounds, 35% hits;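 active means mean inhibition across replicates above a set limit taken from the earlier primary screen, cut at about 28% in these data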;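 further: plate controls were EBNA-1 protein with DMSO for no effect and wells lacking EBNA-1 for full effect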
ZTA counter trip: blocks Epstein-Barr virus ZTA in triplicate, EBNA-1 counter-screen | inhibition, % at 11.1 µM | 830 tested, under 10 active | shares compounds with EBNA-1 inhibitor | Zta-ZRE DNA binding, Cy5 fluorescence polarization | AID 2328;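 active means mean inhibition over triplicates above a set limit taken from the primary EBNA-1 screen, cut at about 37% in these data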;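 further: purified full length Zta protein with Cy5 labeled ZRE DNA probe; 0% = Zta with DMSO and 100% = wells lacking Zta protein; inhibitors lower polarization by freeing the labeled DNA probe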
* hit, by the source's call. Rows were chosen to be rich in hits. Some 1.4% of all compounds tested hit in one or more screens of this group.

For COC(=O)c1ccc(-n2c(C)cc(/C=N/Nc3nc(C)cc(=O)[nH]3)c2C)cc1 the results were HCV core dimer 7, UBC9 SUMO inh 2, EBNA-1 inhibitor -5, NS3 helicase inh 38*, ZTA DNA inh 1, NS3 helicase cf 0 and DNA FID counter -26.
`CCc1cc(C(=O)N(CC)CC(=O)Nc2ccc(OC)cc2)sc1C` gave ZTA DNA inh 1.
Screening O=C(c1ccc([N+](=O)[O-])cc1)N1CCC(Cc2ccccc2)CC1 returned HCV core dimer 0, UBC9 SUMO inh -5, EBNA-1 inhibitor -3, NS3 helicase inh -5 and ZTA DNA inh 5.
For Cc1cc(O)c(C(=O)/C=C/c2ccccc2)c(=O)o1 the results were UBC9 SUMO inh 17, NS3 helicase inh 43*, NS3 helicase cf -11 and DNA FID counter 2.
Screening CN(C)c1ccc(/C=C(\C#N)C(=O)NCc2ccco2)cc1 returned HCV core dimer -22, UBC9 SUMO inh 22, EBNA-1 inhibitor 44*, NS3 helicase inh -4, ZTA DNA inh 24, EBNA-1 inh conf 69* and ZTA counter trip -5.
`Cc1ccc([N+](=O)[O-])cc1S(=O)(=O)Nc1ccc(C(=O)N2CCN(C(=O)c3ccco3)CC2)cc1` gave ZTA DNA inh 12.
CC(C)CC(=O)C1=C(O)C(=O)N(Cc2ccccc2)C1c1ccccc1 (stereo not drawn) was read as HCV core dimer -2, UBC9 SUMO inh 3, EBNA-1 inhibitor -9, NS3 helicase inh 36*, ZTA DNA inh 0, NS3 helicase cf -26 and DNA FID counter -12.
`O=C(Nc1ccncc1)c1ccc(Cl)c(S(=O)(=O)N2CCc3ccccc32)c1` gave HCV core dimer 5, EBNA-1 inhibitor -12 and ZTA DNA inh -10.
Screening O=C(/C(=N/N=C/c1ccc(O)c(O)c1O)c1ccccc1)c1ccccc1 returned HCV core dimer 33, UBC9 SUMO inh 35, EBNA-1 inhibitor 39*, NS3 helicase inh 49*, ZTA DNA inh 4, NS3 helicase cf 1, DNA FID counter 27, EBNA-1 inh conf -6 and ZTA counter trip 1.
For Cc1cccc(NC(=O)c2ccc(N3C(=O)C4C5C=CC(C6CC56)C4C3=O)cc2)c1 (stereo not drawn) the results were HCV core dimer -5, UBC9 SUMO inh 16, EBNA-1 inhibitor 57*, NS3 helicase inh -9, ZTA DNA inh 11, EBNA-1 inh conf 41* and ZTA counter trip 7.
COc1ccc(NC(=O)CN(C)C(=O)c2ccc3c(c2)S(=O)(=O)N=C2CCCCCN23)cc1 was read as HCV core dimer 2, UBC9 SUMO inh 0, EBNA-1 inhibitor 0, NS3 helicase inh 1 and ZTA DNA inh 0.
`COc1cccc(/C=N/NC(=O)c2oc3nc(-c4ccccc4)cc(-c4ccco4)c3c2N)c1` gave HCV core dimer 13, UBC9 SUMO inh 40, EBNA-1 inhibitor 2, NS3 helicase inh 39*, ZTA DNA inh 7, NS3 helicase cf 2 and DNA FID counter -27.
Screening CC1CCCN(C(=O)CCS(=O)(=O)c2ccc3c(c2)NC(=O)C(C)S3)C1 (stereo not drawn) returned HCV core dimer -14, UBC9 SUMO inh 0, EBNA-1 inhibitor 8, NS3 helicase inh 44*, ZTA DNA inh -2, NS3 helicase cf -16 and DNA FID counter -24.
CNc1ccc(Br)cc(C(=O)/C=C/c2cc(OC)ccc2OC)c1=O was read as HCV core dimer 24, UBC9 SUMO inh 39, EBNA-1 inhibitor 1, NS3 helicase inh 40*, ZTA DNA inh 3, NS3 helicase cf 61*, DNA FID counter -9 and DNA FID DR >79.
`COc1ccc(C(=O)NNC(=O)CSc2nnc(COc3ccc4ccccc4c3)n2C)cc1` gave HCV core dimer 4, UBC9 SUMO inh 34, EBNA-1 inhibitor 82*, NS3 helicase inh 5, ZTA DNA inh -1, EBNA-1 inh conf 36* and ZTA counter trip 1.
`O=C(NC(=S)Nc1ccc(Cc2ccncc2)cc1)c1ccc(F)cc1` gave HCV core dimer 2, UBC9 SUMO inh -1, EBNA-1 inhibitor 1, NS3 helicase inh -2 and ZTA DNA inh 0.
Oc1ccc(Br)cc1CNc1cccc2cccnc12 was read as HCV core dimer 11, UBC9 SUMO inh 76, EBNA-1 inhibitor 2, NS3 helicase inh 17 and ZTA DNA inh -7.
`Cc1ccc(NC(=O)CN2C(=O)S/C(=C\C(=O)Nc3ccc(Cl)cc3)C2=O)cc1` gave HCV core dimer -5, UBC9 SUMO inh 12, EBNA-1 inhibitor 6, NS3 helicase inh 41*, ZTA DNA inh 3, NS3 helicase cf -1 and DNA FID counter 1.
CCCn1nc(C(=O)Nc2ccc3c(c2)OCCO3)c2ccccc2c1=O was read as ZTA DNA inh -6.
`O=C(Nc1cccc(C(=O)Nc2ccc(Br)cc2)c1)c1ccccc1` gave HCV core dimer 19, UBC9 SUMO inh 15, EBNA-1 inhibitor 33*, NS3 helicase inh -8, ZTA DNA inh 18, EBNA-1 inh conf 26 and ZTA counter trip 0.
Screening Nc1c(C(=O)NC2CC2)sc2nc3c(c(-c4ccco4)c12)CC/C3=C/c1ccco1 returned HCV core dimer 104*, UBC9 SUMO inh inconclusive, EBNA-1 inhibitor 46*, NS3 helicase inh 69*, ZTA DNA inh 11, NS3 helicase cf 99*, DNA FID counter 3, DNA FID DR inactive, EBNA-1 inh conf -2 and ZTA counter trip 15.
Screening COC(=O)CSc1ncnc2scc(-c3ccccc3)c12 returned HCV core dimer 1, UBC9 SUMO inh 24, EBNA-1 inhibitor -6, NS3 helicase inh 0 and ZTA DNA inh -5.
`CC1(C)Oc2ccc3ccc(=O)oc3c2/C(=C/NNC(N)=S)C1=O` gave HCV core dimer -23, UBC9 SUMO inh 20, EBNA-1 inhibitor -9, NS3 helicase inh 51*, ZTA DNA inh 2, NS3 helicase cf -17 and DNA FID counter -8.
For C[C@H](NC(=O)CCC1CCC(=O)N1)c1ccccc1 (stereo partly drawn) the results were HCV core dimer -8, EBNA-1 inhibitor 5 and ZTA DNA inh 7.
